SMILES strings stand for the structures.

Common to all, as to conditions: stereoisomer not certain
The target in assay [1] is T1, OR52A5 (Homo sapiens) (UniProt Q9H2C5).
T1 sequence (whole entry): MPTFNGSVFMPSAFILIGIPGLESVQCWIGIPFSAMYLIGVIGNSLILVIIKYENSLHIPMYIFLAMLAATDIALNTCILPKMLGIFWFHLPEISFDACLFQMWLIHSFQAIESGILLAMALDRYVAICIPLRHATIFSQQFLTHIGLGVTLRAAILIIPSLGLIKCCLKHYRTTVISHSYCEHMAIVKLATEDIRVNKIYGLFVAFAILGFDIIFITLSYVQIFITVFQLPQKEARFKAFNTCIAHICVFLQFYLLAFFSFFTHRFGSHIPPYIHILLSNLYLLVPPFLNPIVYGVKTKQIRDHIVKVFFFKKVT
The essentials:
(§1)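 Each receptor–molecule pair is labelled responsive or non-responsive (inactive) according to whether the original authors judged the measured signal statistically different from baseline. The data were taken from the main text and supplementary material of published papers and checked for typos and inconsistencies. Assay methods differed by source, with transient luciferase assays in mammalian cell lines being common.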

For assay [2], the target named is T2, OR52B2 (Homo sapiens) (UniProt Q96RD2).
T2 sequence (whole entry): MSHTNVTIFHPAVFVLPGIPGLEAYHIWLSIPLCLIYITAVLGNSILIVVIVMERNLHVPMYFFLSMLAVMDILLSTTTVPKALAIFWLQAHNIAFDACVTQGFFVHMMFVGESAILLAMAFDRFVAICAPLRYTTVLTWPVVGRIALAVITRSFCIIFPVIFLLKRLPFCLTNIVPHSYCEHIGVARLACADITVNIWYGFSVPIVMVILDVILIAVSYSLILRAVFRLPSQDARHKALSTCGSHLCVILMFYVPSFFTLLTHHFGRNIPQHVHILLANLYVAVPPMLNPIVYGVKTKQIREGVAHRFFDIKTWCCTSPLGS
In short, it runs like this: as §1

In assay [3] the target is T3, OR52B4 (Homo sapiens) (UniProt Q8NGK2).
T3 sequence (whole entry): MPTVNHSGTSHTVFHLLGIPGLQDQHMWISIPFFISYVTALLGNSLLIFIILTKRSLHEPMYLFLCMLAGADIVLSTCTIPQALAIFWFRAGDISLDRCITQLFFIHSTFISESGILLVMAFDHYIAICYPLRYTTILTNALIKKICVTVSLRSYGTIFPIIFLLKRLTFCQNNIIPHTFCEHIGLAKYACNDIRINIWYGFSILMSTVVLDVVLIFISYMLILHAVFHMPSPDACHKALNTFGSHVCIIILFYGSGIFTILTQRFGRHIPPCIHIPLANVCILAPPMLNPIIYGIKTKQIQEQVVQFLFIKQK
In short, it runs like this: as §1

The target in assay [4] is T4, OR52B6 (Homo sapiens) (UniProt Q8NGF0).
T4 sequence (whole entry): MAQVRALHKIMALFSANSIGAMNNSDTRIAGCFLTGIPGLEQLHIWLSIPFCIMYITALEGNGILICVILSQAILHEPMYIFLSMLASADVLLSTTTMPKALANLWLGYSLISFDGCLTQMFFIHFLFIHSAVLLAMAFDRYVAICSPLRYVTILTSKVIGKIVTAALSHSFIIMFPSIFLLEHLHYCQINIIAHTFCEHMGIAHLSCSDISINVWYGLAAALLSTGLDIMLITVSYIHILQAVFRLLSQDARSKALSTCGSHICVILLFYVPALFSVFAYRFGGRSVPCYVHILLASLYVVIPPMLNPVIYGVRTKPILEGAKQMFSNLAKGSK
The essentials:
as §1

In assay [5] the target is T5, OR52D1 (Homo sapiens) (UniProt Q9H346).
T5 sequence (whole entry): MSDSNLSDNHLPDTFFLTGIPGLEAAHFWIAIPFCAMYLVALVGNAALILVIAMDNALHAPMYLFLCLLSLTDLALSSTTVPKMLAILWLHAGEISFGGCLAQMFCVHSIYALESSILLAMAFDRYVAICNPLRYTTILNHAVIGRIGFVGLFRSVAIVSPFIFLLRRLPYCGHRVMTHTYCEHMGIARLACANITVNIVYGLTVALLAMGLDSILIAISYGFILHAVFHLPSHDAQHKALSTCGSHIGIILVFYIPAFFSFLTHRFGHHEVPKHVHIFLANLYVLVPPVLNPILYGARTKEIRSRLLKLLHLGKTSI
The essentials: as §1

The target of assay [6] is OR52E2 (Homo sapiens) (UniProt Q8NGJ4). In short, it runs like this: as §1
Chain of OR52E2 (Homo sapiens) (Q8NGJ4 whole entry): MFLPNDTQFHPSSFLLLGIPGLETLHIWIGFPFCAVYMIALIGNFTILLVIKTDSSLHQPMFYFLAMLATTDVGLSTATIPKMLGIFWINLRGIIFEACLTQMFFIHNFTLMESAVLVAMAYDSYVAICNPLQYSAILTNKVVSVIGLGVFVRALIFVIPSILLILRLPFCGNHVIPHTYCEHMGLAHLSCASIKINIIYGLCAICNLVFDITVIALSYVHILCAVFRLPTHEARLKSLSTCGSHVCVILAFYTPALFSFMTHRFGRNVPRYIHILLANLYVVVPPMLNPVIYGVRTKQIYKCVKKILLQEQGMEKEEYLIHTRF
The target in assay [7] is OR52E4 (Homo sapiens) (UniProt Q8NGH9). The essentials: as §1
Chain of OR52E4 (Homo sapiens) (Q8NGH9 whole entry): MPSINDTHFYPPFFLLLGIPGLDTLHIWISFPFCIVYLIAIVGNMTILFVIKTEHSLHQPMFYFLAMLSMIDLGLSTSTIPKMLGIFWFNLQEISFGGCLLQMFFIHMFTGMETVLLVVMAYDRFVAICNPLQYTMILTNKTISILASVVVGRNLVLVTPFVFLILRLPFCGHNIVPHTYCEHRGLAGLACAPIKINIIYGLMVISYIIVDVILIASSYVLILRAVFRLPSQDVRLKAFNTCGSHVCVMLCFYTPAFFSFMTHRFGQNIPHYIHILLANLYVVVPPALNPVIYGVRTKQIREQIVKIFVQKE
In assay [8] the target is OR52E5 (Homo sapiens) (UniProt Q8NH55). In short, it runs like this:
as §1

In assay [9] the target is OR52E6 (Homo sapiens) (UniProt Q96RD3). The essentials: as §1
Chain of OR52E6 (Homo sapiens) (Q96RD3 whole entry): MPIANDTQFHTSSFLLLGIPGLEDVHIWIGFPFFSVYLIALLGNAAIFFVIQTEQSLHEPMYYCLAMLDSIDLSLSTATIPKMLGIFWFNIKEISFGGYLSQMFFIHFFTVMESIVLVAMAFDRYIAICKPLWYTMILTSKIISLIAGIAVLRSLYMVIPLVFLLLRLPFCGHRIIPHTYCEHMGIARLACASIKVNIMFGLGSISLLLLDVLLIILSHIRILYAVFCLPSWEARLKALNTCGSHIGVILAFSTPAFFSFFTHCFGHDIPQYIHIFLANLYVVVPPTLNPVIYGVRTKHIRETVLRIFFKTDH
Assay [10] addresses OR52E1 (Homo sapiens) (UniProt Q8NGJ3). The essentials: as §1
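Further: active if original authors judged signal statistically different from baseline.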

Chain of OR52E5 (Homo sapiens) (Q8NH55 whole entry): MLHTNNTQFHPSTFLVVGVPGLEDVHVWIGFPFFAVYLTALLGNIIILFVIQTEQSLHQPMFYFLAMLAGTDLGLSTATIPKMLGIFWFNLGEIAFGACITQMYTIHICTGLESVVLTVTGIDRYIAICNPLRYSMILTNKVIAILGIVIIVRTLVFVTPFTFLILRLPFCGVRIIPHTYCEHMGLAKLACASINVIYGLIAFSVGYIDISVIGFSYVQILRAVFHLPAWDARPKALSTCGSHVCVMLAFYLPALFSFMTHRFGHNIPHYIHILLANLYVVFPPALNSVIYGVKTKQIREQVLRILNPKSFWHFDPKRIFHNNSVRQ
Chain of OR52E1 (Homo sapiens) (Q8NGJ3 whole entry): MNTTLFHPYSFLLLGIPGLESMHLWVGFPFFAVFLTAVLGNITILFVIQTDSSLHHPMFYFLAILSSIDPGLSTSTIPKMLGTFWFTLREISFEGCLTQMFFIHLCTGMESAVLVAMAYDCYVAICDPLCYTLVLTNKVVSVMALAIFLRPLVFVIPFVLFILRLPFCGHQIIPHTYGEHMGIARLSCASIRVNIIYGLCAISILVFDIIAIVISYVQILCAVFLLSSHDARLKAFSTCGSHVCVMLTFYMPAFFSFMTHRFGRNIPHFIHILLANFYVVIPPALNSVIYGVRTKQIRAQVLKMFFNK

Consider `CCCCCC1CCCC(=O)O1` (stereo unspecified), for which the “odorant receptor agonist call” value in assay [1], in [2], in assay [3], in assay [4], in [6] and in [7] was “inactive” in each case. For the same molecule, the “odorant receptor agonist call” value in assay [8] and in [9] was “inactive” in each case. Also, in assay [5], the “odorant receptor agonist call” value is “active”. For `CCCCCCC=CCCC=O`, the “odorant receptor agonist call” value in assay [1], in assay [2], in assay [3], in assay [4], in assay [5] and in assay [10] was “inactive” each time. Also, the “odorant receptor agonist call” value in assay [6], in assay [7], in assay [8] and in assay [9] was “inactive” each time.

On to `CCC(S)C(C)CO` (stereo unspecified), for which the “odorant receptor agonist call” value in assay [1], in assay [2], in assay [3], in assay [4], in [5] and in assay [6] was “inactive” each time. The “odorant receptor agonist call” value in assay [7], in assay [8] and in assay [9] was “inactive” in each case.

Take `CCCCCC(=O)C(C)C(C)=O` (stereo unspecified): the “odorant receptor agonist call” value in [1], in [2], in [3], in assay [4], in assay [5] and in assay [6] was “inactive” in each case. Also, the “odorant receptor agonist call” value in [7], in [8] and in [9] was “inactive” each time.

For `Cc1cnc(C)c(C)n1`, the “odorant receptor agonist call” value in assay [1], in [2], in assay [3], in assay [4], in assay [5] and in assay [10] was “inactive” each time. Also, the “odorant receptor agonist call” value in [6], in assay [7] and in assay [9] was “inactive” throughout. As to `CCCCC(S)C(C)CO` (stereo unspecified), the “odorant receptor agonist call” value in [1] is “active”. In addition, the “odorant receptor agonist call” value in assay [2], in assay [3], in [4], in [5], in [6] and in assay [7] was “inactive” in each case. Also, the “odorant receptor agonist call” value in assay [8] and in assay [9] was “inactive” throughout. For the molecule `CC=Cc1ccc(OC)cc1`, the “odorant receptor agonist call” value in [5] was “active”. On the same count and under the same terms, the result for `CCCCCCC(=O)OCC` reads “active”; that for `CCCCCC(=O)OCC`, “active”.

Consider `OCc1ccccc1`, for which the “odorant receptor agonist call” value in assay [5] is “active”.

In the case of `CC1CCC(C(C)C)C(=O)C1` (stereo unspecified), the “odorant receptor agonist call” value in assay [5] is “inactive”. Same read-out and setting: the result for `CCCCCC(=O)OC` reads “inactive”. On the same count and under the same terms, the result for `CC(C)=CCCC(C)=CC#N` reads “active”; that for `CCCCCCC(=O)OC`, “active”; that for `CCCCCCC(=O)[O-].[H+]`, “active”.

For `CCCCCCO`, the “odorant receptor agonist call” value in assay [5] is “inactive”.

In the case of `CCCCCCCO`, the “odorant receptor agonist call” value in [5] is “inactive”. The same measure, in the same setting: the result for `c1cscn1` reads “active”. On the same count and under the same terms, the result for `C=C(C)C1CC=C(C)CC1` (stereo unspecified) reads “inactive”; that for `CCCCCCCCC(=O)OC`, “inactive”; that for `CCCCCCCCCCCC=O`, “inactive”. `CCCCCCCCCCCCO`: in assay [5], the “odorant receptor agonist call” value is “inactive”. The same measure, in the same setting: the result for `CCC(=O)O` reads “active”; that for `CCCCCCC(=O)CC`, “active”. Same read-out and setting: the result for `O=C(O)C=Cc1ccccc1` reads “active”. For `CC(C)=CCCC(C)CC=O` (stereo unspecified), the “odorant receptor agonist call” value in assay [5] is “inactive”. On the same count and under the same terms, the result for `CCCCC(O)CCC` (stereo unspecified) reads “inactive”. Same read-out and setting: the result for `CCCCCCCCO` reads “inactive”.

As for `CCCCCCCC(=O)[O-].[H+]`, the “odorant receptor agonist call” value in assay [5] is “active”. Same read-out and setting: the result for `CC(=O)C=CC1=C(C)CCCC1(C)C` reads “active”; that for `CC(=O)C(C)O` (stereo unspecified), “active”; that for `CCOC(=O)C(C)C`, “inactive”.

With `CCCCCCCCC(C)=O`, the “odorant receptor agonist call” value in [5] was “active”. Same read-out and setting: the result for `Cc1occc(=O)c1O` reads “inactive”; that for `CCCCCCCC(=O)OC`, “inactive”. On the same count and under the same terms, the result for `CCCCCC(O)CC` (stereo unspecified) reads “inactive”; that for `c1ccc2scnc2c1`, “active”. Same read-out and setting: the result for `c1ccc2ncccc2c1` reads “inactive”; that for `CCCC(=O)OCC`, “active”; that for `Cc1cnccn1`, “inactive”. For the molecule `CCCCC(CC)CO` (stereo unspecified), the “odorant receptor agonist call” value in [5] is “inactive”. As for `CC(C)=CCCC(C)=CCO`, the “odorant receptor agonist call” value in assay [5] is “inactive”. On the same count and under the same terms, the result for `CCCCCC(=O)CC` reads “active”; that for `CCCCCCC1CCC(=O)O1` (stereo unspecified), “inactive”; that for `CCCCCCCC(=O)OCC`, “inactive”.

In the case of `c1ccc2[nH]ccc2c1`, the “odorant receptor agonist call” value in [5] is “inactive”. Same read-out and setting: the result for `CC(=O)OCCC(C)C` reads “active”. Same read-out and setting: the result for `CCCCCC=O` reads “inactive”; that for `CCCCCCCCCC(=O)OC`, “inactive”. Still for that read-out and setting: the result for `Cc1ccc(C(C)C)c(O)c1` reads “inactive”; that for `CCCCCCC(C)O` (stereo unspecified), “inactive”. Turning to `CCCCCCCCCO`, the “odorant receptor agonist call” value in assay [5] is “active”. Consider `CCCCOC(=O)CCC`, for which, in [5], the “odorant receptor agonist call” value was “active”. Still for that read-out and setting: the result for `CC(=O)CCC=C(C)C` reads “active”; that for `CCCCCCCCC(=O)OCC`, “inactive”; that for `CC12CCC(CC1=O)C2(C)C` (stereo unspecified), “inactive”. The same measure, in the same setting: the result for `CCCCCCCC(C)=O` reads “inactive”; that for `CCCCCCCCCC(=O)OCC`, “inactive”. On the same count and under the same terms, the result for `CCCCCCC(C)=O` reads “inactive”; that for `COc1ccccc1`, “active”; that for `CSC`, “inactive”. `CCCCCC1C(=O)CCC1CC(=O)OC` (stereo unspecified): in assay [5], the “odorant receptor agonist call” value is “inactive”.

Values taken from the M2OR odorant receptor database.
